# Measured values from ChEMBL document CHEMBL3525967, “In vitro glucuronidation of the antibacterial triclocarban and its oxidative metabolites” (Drug Metab Dispos, 2012).
# Legend:
# [1] = Drug metabolism in microsomes (unknown origin) assessed as retention time treated with 10 uM triclocarban by LC-UV-MS method; assay type: ADME, Microsome
# [2] = Drug level in Swiss webster mouse urine treated with triclocarban at 5 mg/kg, po by LC-MS analysis; assay type: ADME, organism-based; parameters: dose 5 mg/kg, route oral; conditions: in vivo
# Outline: (§1)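 TCC given by oral gavage as 1 mg/mL in 20/80 DMSO/PEG400, at 1 mg/kg (rats) or 5 mg/kg (mice). Animals in metabolic cages (mice two per cage, rats singly), blank urine taken 24 h before dosing. Urine collected 0-24 h and 24-48 h and analysed by online-LC-MS.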
# [3] = Drug level in Sprague-Dawley rat urine treated with triclocarban at 1 mg/kg, po by LC-MS analysis; assay type: ADME, organism-based; parameters: dose 1 mg/kg, route oral; conditions: in vivo; outline: as §1
# Liver microsome [4] = assay: Drug metabolism in Sprague-Dawley rat liver microsomes assessed as retention time treated with 6-hydroxy-triclocarban by LC-UV-MS method in presence of UDPGA; assay type: ADME
# [5] = Drug excretion in human urine assessed as retention time treated with triclocarban by LC-UV-MS method; assay type: ADME
# Liver microsome [6] = assay: Drug level in human liver microsomes treated with triclocarban incubated for 5 mins prior to UDPGA addition measured after 30 mins by LC-UV-ESI-MS/MS analysis; assay type: ADME; conditions: 0.5 h
# Outline: (§2)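 Microsomes or Sf-9 Supersomes (5 µg protein in 200 µL 100 mM potassium phosphate pH 7.4) pre-treated with alamethicin on ice 15 min; substrate 10 µM final (2% DMSO), MgCl2 and saccharolactone 10 mM each; 5 min preincubation at 37 °C, then UDPGA to start. Samples taken at 5, 10, 15, 30 min (or 2, 5, 10, 15 min) into ACN with internal standard; LC-UV-ESI-MS/MS.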
# [7] = Drug level in cynomolgus monkey liver microsomes treated with triclocarban incubated for 5 mins prior to UDPGA addition measured after 30 mins by LC-UV-ESI-MS/MS analysis; assay type: ADME, Macaca fascicularis; conditions: 0.5 h; outline: as §2
# Liver = assay: Drug level in B6C3F1 mouse liver microsomes treated with triclocarban incubated for 5 mins prior to UDPGA addition measured after 30 mins by LC-UV-ESI-MS/MS analysis; assay type: ADME; conditions: 0.5 h; outline: as §2
# [8] = Drug level in human kidney microsomes treated with triclocarban incubated for 5 mins prior to UDPGA addition measured after 30 mins by LC-UV-ESI-MS/MS analysis; assay type: ADME; conditions: 0.5 h; outline: as §2
# [9] = target: T1, UDP-glucuronosyltransferase 1A9 (Homo sapiens, UniProt O60656); assay: Activity of human UGT1A9 expressed in baculovirus infected insect sf9 cells assessed as enzyme-mediated drug metabolism treated with triclocarban incubated for 5 mins prior to UDPGA addition measured after 30 mins by LC-ESI-MS analysis; assay type: ADME; conditions: sf9, 0.5 h; outline: as §2
# T1 sequence (O60656 whole entry): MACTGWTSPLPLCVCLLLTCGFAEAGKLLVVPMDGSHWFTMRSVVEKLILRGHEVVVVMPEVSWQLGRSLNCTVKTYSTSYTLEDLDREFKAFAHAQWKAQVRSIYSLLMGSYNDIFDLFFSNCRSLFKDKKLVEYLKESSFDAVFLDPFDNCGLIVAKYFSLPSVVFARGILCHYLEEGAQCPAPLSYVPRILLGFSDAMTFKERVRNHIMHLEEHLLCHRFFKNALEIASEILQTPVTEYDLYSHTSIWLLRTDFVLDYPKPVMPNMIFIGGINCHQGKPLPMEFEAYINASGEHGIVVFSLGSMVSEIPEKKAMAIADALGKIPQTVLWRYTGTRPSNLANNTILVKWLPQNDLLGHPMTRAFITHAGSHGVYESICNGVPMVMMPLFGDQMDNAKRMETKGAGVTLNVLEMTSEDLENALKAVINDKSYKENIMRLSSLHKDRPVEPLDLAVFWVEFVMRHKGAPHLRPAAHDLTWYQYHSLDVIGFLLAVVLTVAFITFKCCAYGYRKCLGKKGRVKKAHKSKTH
Retention_time [1] [min],Drug metabolism [2],Drug metabolism [3],Retention_time (Liver microsome [4]) [min],Retention_time [5] [min],Drug metabolism (Liver microsome [6]),Drug metabolism [7],Drug metabolism (Liver),Drug metabolism [8],Drug metabolism [9],Structure (SMILES)
2.5,metabolite_detected,metabolite_detected,,,,,,,,O=C(Nc1ccc(Cl)c(Cl)c1)Nc1ccc(Cl)cc1OC1O[C@H](C(=O)O)[C@@H](O)[C@H](O)[C@H]1O (stereo not given in full)
,metabolite_detected,metabolite_detected,2.51,,,,,,,O=C(Nc1ccc(Cl)cc1)Nc1cc(Cl)c(Cl)cc1OC1O[C@H](C(=O)O)[C@@H](O)[C@H](O)[C@H]1O (stereo not given in full)
,metabolite_detected,,,1.97,metabolite_detected,metabolite_detected,metabolite_detected,metabolite_detected,metabolite_detected,O=C(O)[C@H]1OC(N(C(=O)Nc2ccc(Cl)cc2)c2ccc(Cl)c(Cl)c2)[C@H](O)[C@@H](O)[C@@H]1O (stereo not given in full)
,metabolite_detected,,,2.07,metabolite_detected,metabolite_detected,metabolite_detected,metabolite_detected,metabolite_detected,O=C(O)[C@H]1OC(N(C(=O)Nc2ccc(Cl)c(Cl)c2)c2ccc(Cl)cc2)[C@H](O)[C@@H](O)[C@@H]1O (stereo not given in full)
,metabolite_detected,metabolite_detected,2.26,,,,,,,O=C(Nc1ccc(Cl)c(Cl)c1)Nc1ccc(Cl)c(OC2O[C@H](C(=O)O)[C@@H](O)[C@H](O)[C@H]2O)c1 (stereo not given in full)
4.36,,,,,,,,,,O=C(Nc1ccc(Cl)cc1)Nc1ccc(Cl)cc1
3.46,,,,,,,,,,O=C(Nc1ccc(Cl)c(Cl)c1)Nc1ccc(Cl)cc1OS(=O)(=O)O
